ChEMBL document CHEMBL3045714, “Insect antifeedants from tropical plants: structures of dumnin and dumsenin” (2004)

How the values were obtained:
Assay type in all cases: functional
Pectinophora gossypiella [1] = experiment: Antifeedant activity against second-instar larvae of Pectinophora gossypiella (pink bollworm) assessed as concentration required for 50 % protection of host plant substrate after 48 hr by leaf disk assay
How it was run: (§1)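 Leaf disks (1 cm²) punched from glandless cotton cultivar, randomized, 12 per Petri dish on moistened filter paper; alternate disks treated on upper surface with 25 μL acetone or 0–100 μg sample in 25 μL acetone. Three larvae per dish, 22 °C, dark, 48 h; percent disk area eaten vs control scored visually. PC50/PC95 = ca. 50/95% protection; triplicate on separate occasions, mean.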

Pectinophora gossypiella [2] = experiment: Antifeedant activity against second-instar larvae of Pectinophora gossypiella (pink bollworm) assessed as concentration required for 95 % protection of host plant substrate after 48 hr by leaf disk assay; how it was run: as §1
Spodoptera frugiperda [3] = experiment: Antifeedant activity against second-instar larvae of Spodoptera frugiperda (fall armyworm) assessed as concentration required for 50 % protection of host plant substrate after 48 hr by leaf disk assay; how it was run: as §1
Spodoptera frugiperda [4] = experiment: Antifeedant activity against second-instar larvae of Spodoptera frugiperda (fall armyworm) assessed as concentration required for 95 % protection of host plant substrate after 48 hr by leaf disk assay; how it was run: as §1

Row | SMILES | PC50 (Pectinophora gossypiella [1]) [µg/mL] | PC95 (Pectinophora gossypiella [2]) [µg/mL] | PC50 (Spodoptera frugiperda [3]) [µg/mL] | PC95 (Spodoptera frugiperda [4]) [µg/mL]
1 | CC(=O)O[C@H]1[C@H](OC(C)=O)[C@]2(C)[C@@H](c3ccoc3)C[C@@H]3O[C@@]32[C@@]2(C)[C@H](OC(=O)Cc3ccccc3)C[C@H]3C(C)(C)O[C@]4(O)C(=O)CC[C@]34[C@@H]12 [DUMNIN] | 1 | 16 |  | 
2 | CC(=O)O[C@H]1[C@H](OC(C)=O)[C@@]2(C)C(=CC[C@@H]2c2ccoc2)[C@@]2(C)C(=O)C[C@H]3C(C)(C)O[C@]4(O)C(=O)CC[C@]34[C@@H]12 [DUMSENIN] | 2 | 8 | 1 | 4
3 | CC(=O)O[C@H]1[C@H](OC(C)=O)[C@]2(C)[C@@H](c3ccoc3)C[C@@H]3O[C@@]32[C@@]2(C)[C@H](OC(=O)CC(C)C)C[C@H]3C(C)(C)O[C@]4(O)C(=O)CC[C@]34[C@@H]12 [DUMSIN] | 1 | 8 |  | 
4 | CC(=O)O[C@@H]1[C@@H]2[C@@]34CC(=O)C[C@@H]3OC(C)(C)[C@@H]4CC(=O)[C@@]2(C)[C@@]23O[C@@H]2C[C@H](c2ccoc2)[C@]3(C)[C@H]1OC(C)=O [ZUMSIN] | 1 | 8 | 2 | 16
